HEK293 NFkB inh – inhibitors of PMA/ionomycin-induced NF-kB reporter, primary screen, antigen receptor NF-kB inhibitor project, cell-based, HEK-293 luciferase reporter, luminescence; hit rate 0.21% among 62,000; HEK-293 NF-kB luciferase reporter; inhibition, % at 3 µM;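 active = inhibition above the mean of all tested compounds plus 3 SD, cut at about 40% in these data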
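Timing: 1 h pretreatment, 16 h stimulation, 37 °C; system: HEK-293 cells with stable firefly luciferase reporter driven by four HIV NF-kB elements; doses: 3 µM once, 0.30% DMSO; measured by: luciferase luminescence; control set: DMSO and 10 µM reference inhibitor; repeats: single test; reagent: PMA plus ionomycin mix as NF-kB-activating stimulus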
SF-1 act – activators of human SF-1, primary screen, cell-based, CHO-K1, Gal4-SF-1 LBD, luciferase luminescence. Steroidogenic factor 1 (Homo sapiens), Q13285. CHO-K1 Gal4-SF-1 LBD luciferase reporter; % increase over DMSO SF-1-specific signal. activation, % at 10 µM. hit rate 1.9% among 65,000. AID 522, 2006;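 active = activation above the mean activation of all tested compounds plus 3 SD, cut at about 50% in these data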
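Material: Transient Gal4-SF-1 LBD reporter, CHO-K1 | Input: 4,000 cells/well | Dosing: One dose, 10 µM compound, 1% DMSO | Incubation: 20 h compound treatment, 37 °C | Detection: SteadyLite luciferase luminescence | Evaluation: Percent activation relative to DMSO median and mock-transfected background | Benchmarks: DMSO-treated SF-1-transfected cells as negative, DMSO-treated mock-transfected cells lacking SF-1 as background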
RORA act – activators of orphan receptor RORA, primary screen, cell-based, luminescence. Nuclear receptor ROR-alpha (Homo sapiens), P35398. AID 560, 2006. hit rate 1.5% among 65,000. CHO-K1 Gal4-RORA LBD luciferase reporter; percent increase over mock-subtracted basal signal. activation, % at 10 µM;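 active = activation above the mean of all tested compounds plus 3 SD, cut at about 49% in these data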
Target sequence (P35398 whole entry, looked up, the tested form may be a part): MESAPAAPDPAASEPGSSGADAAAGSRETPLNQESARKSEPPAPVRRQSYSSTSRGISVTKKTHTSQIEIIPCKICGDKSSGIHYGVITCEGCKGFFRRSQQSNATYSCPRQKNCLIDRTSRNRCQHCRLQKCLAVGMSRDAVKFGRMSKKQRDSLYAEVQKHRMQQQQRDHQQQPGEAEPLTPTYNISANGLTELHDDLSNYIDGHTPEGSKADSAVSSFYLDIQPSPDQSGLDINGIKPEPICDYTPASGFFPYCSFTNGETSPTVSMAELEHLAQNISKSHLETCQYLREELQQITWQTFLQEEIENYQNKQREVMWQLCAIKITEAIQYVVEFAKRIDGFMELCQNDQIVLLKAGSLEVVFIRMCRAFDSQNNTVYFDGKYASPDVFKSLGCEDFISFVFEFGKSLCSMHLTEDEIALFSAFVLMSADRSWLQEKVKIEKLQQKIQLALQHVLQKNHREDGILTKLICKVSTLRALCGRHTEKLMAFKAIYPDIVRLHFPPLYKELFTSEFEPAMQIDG
MT1-MMP txn act – MT1-MMP promoter reporter activation – cell-based, luciferase luminescence, primary screen. activation factor at 10 µM. HT1080 MT1-MMP promoter luciferase reporter, overnight; hits give high values. hit rate 0.16% among 86,000;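 active = activation factor of at least 2 for MT1-MMP transcription at 10 µM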
Jurkat tox 60K – cytotoxicity toward Jurkat T cells, primary screen, cytotoxicity control, cell-based, Jurkat E6.1, 60K MLSMR library; Jurkat E6.1 viability, ATP luminescence, 48 h; inhibition, % at 4 µM; hit rate 1.2% among 56,000;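 active = inhibition above the mean inhibition of all tested compounds plus 3 SD, cut at about 28% in these data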
Of the large screens only hits and unclear results are named; the others gave an inactive call. Only some compounds are listed: those with a hit (about 2.9% of all), similar ones and a draw of the others.

O=C(NCCC1=CCCCC1)c1cnc2n(c1=O)CCS2	SF-1 act 51
CCOC(=O)c1[nH]c(C)c(C(=O)Nc2cc(OC)ccc2OC)c1C	Jurkat tox 60K 80
Cc1ccc(S(=O)(=O)Nc2ccnc3ccccc23)cc1	none (no result: HEK293 NFkB inh, SF-1 act, RORA act, Jurkat tox 60K)
COc1ccc(-c2nnc3c4ccccc4c(C)nn23)cc1	MT1-MMP txn act 2 (no result: HEK293 NFkB inh, SF-1 act, RORA act, Jurkat tox 60K)
CN(C)CCCN1C(=O)C(=O)/C(=C(/O)c2ccc(S(=O)(=O)N(C)C)cc2)C1c1ccncc1 (centres undefined)	none
CC1CCCCN1S(=O)(=O)c1ccc(NC(=O)CSc2nnnn2C)cc1 (centres undefined)	none
Nc1c(C(=O)NCc2ccco2)nnn1-c1ccccc1	SF-1 act 55
O=C1C(C=NCc2ccccn2)=C(O)c2ccccc21	SF-1 act 55
CCOC(=O)N1CCC(NC(=O)c2ccc(CS(=O)(=O)c3ccc(OC)cc3)o2)CC1	none
CCCCC(=O)Nc1ccc(C(=O)Nc2nc(CC(=O)OCC)cs2)cc1	none (no result: HEK293 NFkB inh, SF-1 act, RORA act, Jurkat tox 60K)
Cc1ccc2[nH]c3c(NCc4ccco4)ncnc3c2c1	Jurkat tox 60K 37
Oc1[nH]c2ccccc2c1C=Nc1ccc2c(c1)OCO2	SF-1 act 62.5, RORA act 84.2
O=C(NCc1ccc2c(c1)OCO2)c1cnc2n(c1=O)CCS2	none
Cn1c2ccccc2c2ncn(CCCN3CCOCC3)c(=O)c21	none
COC(=O)[C@@H]1C[C@@H]2CC[C@@H](O)C[C@@H]2N1Cc1ccc(C)s1	none (no result: HEK293 NFkB inh, SF-1 act, RORA act, Jurkat tox 60K)
Oc1c(Cl)cc(Cl)cc1CNc1ccc(Br)cn1	none (no result: HEK293 NFkB inh, Jurkat tox 60K)
O=c1oc2ccccc2c(O)c1C=NCc1ccccn1	none
C=CCn1c(-c2ccccc2)c[nH]c1=S	SF-1 act 52.9
CCOC(=O)C(CC)n1cnc2c(cnn2-c2ccc(Cl)cc2)c1=O (centres undefined)	none
O=C(COc1ccc(Br)cc1)N1CCC(c2ccccc2)C1 (centres undefined)	none (no result: HEK293 NFkB inh, SF-1 act, RORA act, Jurkat tox 60K)
O=C(NC1CCCCCC1)c1cccs1	none
CN1C[C@@H]2C(c3ccc(C(F)(F)F)cc3)C3(c4ccc(C#N)cc4)CC2(C3)[C@H]1c1ccccc1 (some centres undefined)	none (no result: HEK293 NFkB inh, SF-1 act, RORA act, Jurkat tox 60K)
N#Cc1c(NC(=O)CSc2ncn[nH]2)sc2c1CCCCC2	HEK293 NFkB inh 54 (no result: MT1-MMP txn act)
COc1ccc(CN(C#N)c2nc(SC)nc(N(C)C)n2)cc1	none (no result: HEK293 NFkB inh, Jurkat tox 60K)
O=C(CCCOc1ccccc1)N1CCN(c2ccccn2)CC1	RORA act 55.7
Cc1ccc(NS(=O)(=O)c2ccc(OCC(=O)N3CCOCC3)cc2)cc1	none (no result: HEK293 NFkB inh, SF-1 act, RORA act, Jurkat tox 60K)
COc1ccc(-c2cc(-c3ccccc3O)[nH]n2)cc1OC	none
O=c1c2ccccc2nnn1CSc1ccc2c(c1)OCCO2	SF-1 act 77.3
Cc1c(C(=O)O)[nH]c2c1C(=O)CC(c1ccccc1)C2 (centres undefined)	none (no result: MT1-MMP txn act, Jurkat tox 60K)
CCN(CC)c1ccc(C=N/C(C#N)=C(\N)C#N)cc1	SF-1 act 57
COc1ccc(-c2cc(-c3ccc(OC)c(OC)c3)n[nH]2)c(O)c1	MT1-MMP txn act 2 (no result: HEK293 NFkB inh, SF-1 act, RORA act, Jurkat tox 60K)
CC(=O)c1cc2c(=O)c3cc(C)ccc3oc2nc1C	RORA act 58
O=C(NC1=NCCS1)Nc1ccccc1	SF-1 act 86
C=CCSc1nc2ccccc2c(=O)[nH]1	none
COCCOC(=O)c1[nH]c2c(c1C)C(=O)CC(c1ccc(N(C)C)cc1)C2 (centres undefined)	none
CCCCCCSc1nsc(NC(C)=O)n1	RORA act 74.9
S=C(c1ccc(-c2ccccc2Cl)o1)N1CCOCC1	RORA act 54
O=C(CC(=O)c1ccccc1O)c1cccc(F)c1	Jurkat tox 60K 69
Cc1ccccc1Cn1nnc(-c2ccc3c(c2)OCO3)n1	none (no result: HEK293 NFkB inh, SF-1 act, RORA act, Jurkat tox 60K)
Cc1cccc(NC(=O)c2cnc3n(c2=O)CCS3)c1	RORA act 76
CNC(=O)c1cc2c(=O)n3cccc(C)c3nc2n1C	none
Cc1ccc(C(=O)Nc2ccc3c(c2)OCO3)o1	none
Cc1oc2cc3c(C(=O)OCCN(C)C)c(C)oc3cc2c1C(=O)OCCN(C)C	HEK293 NFkB inh 78 (no result: MT1-MMP txn act)
CCN1CCN(C(c2cccs2)C(C)NS(=O)(=O)c2ccc(Br)cc2)CC1 (centres undefined)	none (no result: Jurkat tox 60K)
Cc1cc(NC(=O)CCCS(=O)(=O)c2nc(-c3cccs3)cc(C(F)(F)F)n2)no1	Jurkat tox 60K 100
Cc1nc(N)sc1-c1csc(Nc2ccccn2)n1	RORA act 57.1
CCn1c(SCC(=O)Nc2nc(C)c(C(=O)OC)s2)nnc1C(C)C	none
O=C(OCC(=O)N1CCCCCC1)c1n[nH]c(=O)c2ccccc12	none
O=C(OCC(=O)N1CCCCCC1)c1cccs1	SF-1 act 55
O=C(Nc1nccs1)c1ccc(Br)o1	SF-1 act 64.7
CC(C)Oc1ccc(NC(=O)c2ccncc2)cc1	none
Cn1c(SCC(=O)c2ccc(F)cc2)nnc1-c1cnccn1	MT1-MMP txn act 2.8
Cc1ccc(-c2cc(C(=O)NCc3cccs3)no2)cc1	SF-1 act 60.3, RORA act 58.6
COc1ccc(S(=O)(=O)NCCSCc2ccco2)cc1Cl	none
CC(=O)C(C)Oc1ccc2c3c(c(=O)oc2c1)CCCCC3 (centres undefined)	SF-1 act 53.7
CCCc1nc2ccc(NC(=O)c3ccco3)cc2c(=O)n1Cc1ccc(Cl)cc1	none (no result: HEK293 NFkB inh, SF-1 act, RORA act, Jurkat tox 60K)
O=C(CSc1ncnc2ccccc12)N1CCCC1	RORA act 54.7
COCc1cc(C)nc2sc(C(=O)Nc3nccs3)c(N)c12	SF-1 act 92.1
O=C(Nc1ccc(Oc2ncccn2)cc1)c1ccco1	none
CCCCn1cnc2c(cnn2-c2ccc(Cl)cc2)c1=O	SF-1 act 64.8
Cc1ccc(-n2ncc3c(NCc4ccco4)ncnc32)c(C)c1	none
COC(=O)[C@@]1(Cc2ccc(F)cc2)[C@H]2c3cc(C(=O)N(C)C)n(Cc4ccc(C)o4)c3C[C@H]2CN1C(=O)c1ccccc1	none (no result: HEK293 NFkB inh, SF-1 act, RORA act, Jurkat tox 60K)
c1ccc2c(c1)NC1(CCCC1)n1c-2nc2ccccc21	SF-1 act 59
COc1ccc(-c2nnc3sc(-c4ccco4)nn23)cc1OC	none
Cc1ccc2nc(Cc3ccc(N)cc3)oc2c1	SF-1 act 67.8
CCCc1cc(C(=O)Nc2ccccc2SC)no1	SF-1 act 56.5

Screens as filed in PubChem.
